The results in this text go back to ChEMBL document CHEMBL4138140, “Discovery of Mechanism-Based Inactivators for Human Pancreatic Carboxypeptidase A from a Focused Synthetic Library” (ACS Med Chem Lett, 2017).

The target in assay [1] is T1, Carboxypeptidase A1 (Bos taurus, UniProt P00730).
T1 sequence (P00730 whole entry): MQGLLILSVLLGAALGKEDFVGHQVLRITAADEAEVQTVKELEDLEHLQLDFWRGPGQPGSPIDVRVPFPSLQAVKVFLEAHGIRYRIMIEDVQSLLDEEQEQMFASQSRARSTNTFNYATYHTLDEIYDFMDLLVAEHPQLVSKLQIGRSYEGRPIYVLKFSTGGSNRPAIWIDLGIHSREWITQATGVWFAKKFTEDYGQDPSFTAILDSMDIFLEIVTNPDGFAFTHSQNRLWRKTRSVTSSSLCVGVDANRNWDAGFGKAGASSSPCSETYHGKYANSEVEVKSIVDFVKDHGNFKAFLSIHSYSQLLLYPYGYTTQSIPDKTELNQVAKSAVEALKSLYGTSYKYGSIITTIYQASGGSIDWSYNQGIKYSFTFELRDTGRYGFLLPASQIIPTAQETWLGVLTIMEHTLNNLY
Briefly: Inhibition of bovine carboxypeptidase A using N-(4-methoxyphenylazoformyl)-Phe-OH as substrate preincubated for 3 hrs followed by susbtrate addition measured for 15 mins at 30 secs interval. In outline:
(§1)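 Compound was pre-incubated with enzyme before the activity assay, either briefly (2 min) or long (3 h), to test for time-dependent inhibition.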

Assay [2] deals with T1, Carboxypeptidase A1. The assay can be described thus: Inhibition of bovine carboxypeptidase A using N-(4-methoxyphenylazoformyl)-Phe-OH as substrate preincubated for 2 mins followed by susbtrate addition measured for 15 mins at 30 secs interval. The procedure, abridged: as §1
The target in assay [3] is T2, Carboxypeptidase A1 (Homo sapiens) (UniProt P15085).
T2 sequence (whole entry): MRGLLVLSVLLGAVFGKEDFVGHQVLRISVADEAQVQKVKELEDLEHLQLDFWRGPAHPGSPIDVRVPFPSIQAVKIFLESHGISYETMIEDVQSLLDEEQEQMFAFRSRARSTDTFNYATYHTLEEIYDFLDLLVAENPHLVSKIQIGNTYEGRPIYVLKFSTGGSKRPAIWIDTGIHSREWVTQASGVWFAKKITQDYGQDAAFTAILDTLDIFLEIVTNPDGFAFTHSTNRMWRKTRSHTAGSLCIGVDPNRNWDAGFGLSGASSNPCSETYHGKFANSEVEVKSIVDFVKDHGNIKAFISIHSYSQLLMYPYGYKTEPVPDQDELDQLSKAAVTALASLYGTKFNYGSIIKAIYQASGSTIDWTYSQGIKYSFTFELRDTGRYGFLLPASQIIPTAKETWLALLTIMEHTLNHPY
Briefly: (§2) Irreversible inhibition of recombinant human carboxypeptidase A1 expressed in Pichia pastoris using N-(4-methoxyphenylazoformyl)-Phe-OH as substrate measured for 600 secs by double reciprocal plot analysis.

Assay [4] deals with T3, Carboxypeptidase A1 (Homo sapiens, UniProt P15085).
T3 sequence (P15085 whole entry): T2 sequence (whole entry)
Described as §2. As to conditions: read-out: Ki(app).

SMILES strings stand for the structures.

Usually IC50 stands for the concentration at which inhibition is half-maximal. Read a low IC50 as higher potency. Turning to `O=C(O)[C@@H](CC1CC1)[C@@H]1CO1` (racemic), the values for the concentration for half-maximal inhibition (IC50) in assay [1] and in assay [2] were 11.2 µM and 276 µM, respectively.

For `O=C(O)[C@@H](CC1CC1)[C@H]1CS1` (racemic), the concentration for half-maximal inhibition (IC50) was 1.8 µM in assay [1] and 174 µM in assay [2].

`CC(C)C[C@H](C(=O)O)[C@H]1CS1` (racemic) registered a half-maximal inhibitory concentration (IC50) in assay [1] of 31.9 µM.

With `O=C(O)[C@@H](CCc1ccccc1)[C@@H]1CO1` (racemic), the IC50 in assay [1] was determined as 8.25 µM.

In the case of `O=C(O)[C@@H](Cc1ccc(F)cc1)[C@H]1CS1` (racemic), the Kinact in assay [3] was determined as 0.47 min⁻¹. For the same compound, the Ki in assay [4] amounted to 60.4 µM. Also, the IC50 in assay [1] was found to be 0.47 µM; in assay [2], 18.7 µM.

On to `O=C(O)[C@@H](Cc1ccc(I)cc1)[C@@H]1CO1` (racemic), for which the Kinact in assay [3] stood at 0.6 min⁻¹. The Ki in assay [4] amounted to 413 µM. Further, the IC50 came to 1.04 µM in assay [1] and 48.3 µM in assay [2].

Regarding `CCC[C@H](C(=O)O)[C@@H]1CS1` (racemic), in assay [3], the Kinact came to 0.82 min⁻¹. In addition, in assay [4], the Ki is 294 µM. Besides, the concentration for half-maximal inhibition (IC50) is 0.6 µM in assay [1] and 31.9 µM in assay [2].

For the compound `CC(C)C[C@H](C(=O)O)[C@@H]1CO1` (racemic), half-maximal inhibition in assay [1] (IC50) required 33.1 µM.

For the compound `O=C(O)[C@@H](CC1CCC1)[C@H]1CS1` (racemic), the half-inhibitory concentration (IC50) amounted to 0.97 µM in assay [1] and 60 µM in assay [2].

For the compound `O=C(O)[C@@H](Cc1ccc(F)cc1)[C@@H]1CO1` (racemic), the Kinact in assay [3] was determined as 0.71 min⁻¹. In assay [4], the Ki was 238 µM. For the same compound, the IC50 in assay [1] was 0.51 µM; in assay [2] it was 21.9 µM.

Consider `CCC[C@H](C(=O)O)[C@@H]1CO1` (racemic), for which the half-inhibitory concentration (IC50) in assay [1] is 1.13 µM; in assay [2] it was 115 µM.

Turning to `O=C(O)[C@@H](CC1CCC1)[C@@H]1CO1` (racemic), the figures for the half-maximal inhibitory concentration (IC50) in assay [1] and in assay [2] were 1.13 µM and 57.9 µM, respectively.

`CC(C)C[C@H](C(=O)O)[C@H]1CO1` (racemic) showed an IC50 in assay [1] of 0.57 µM.

For the compound `O=C(O)[C@@H](CCc1ccccc1)[C@@H]1CS1` (racemic), in assay [1], the half-maximal inhibitory concentration (IC50) turned out to be 16.4 µM.

With `CC(C)C[C@H](C(=O)O)[C@@H]1CS1` (racemic), the Kinact in assay [3] is 0.52 min⁻¹. In addition, in assay [4], the Ki turned out to be 56 µM. Moreover, the IC50 in assay [1] turned out to be 0.26 µM; in assay [2] it was 14 µM.

Turning to `O=C(O)[C@@H](Cc1ccc(I)cc1)[C@H]1CS1` (racemic), in assay [3], the Kinact was 0.69 min⁻¹. Also, the Ki in assay [4] turned out to be 289 µM. Also, the half-inhibitory concentration (IC50) was 0.96 µM in assay [1] and 46.3 µM in assay [2].
